Active and inactive are the calls of the source. No cut-off for these calls is given here.
Key:
[1] = Antiproliferative activity against human […] cells after 72 hrs by XTT assay; type: functional, cell-based
Method in brief: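 RPMI 8226 cells in RPMI 1640 with 10% FBS, plated at 15 000 cells/well and treated immediately with 0–10 μM WFA for 72 h. XTT added for 4 h. Growth as absorbance relative to vehicle control ×100. IC50 fitted from at least five concentrations; mean of three independent experiments ± SEM.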

[2] = test system: Multiple myeloma cancer stem cell; test: Antiproliferative activity against human multiple myeloma cancer stem cells after 72 hrs by MTT assay; type: functional, cell-based
Method in brief: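 MM-CSCs plated at 5000 cells/well and allowed to adhere 24 h, then exposed to 0–10 μM WFA for 72 h. MTT added for 2 h. Growth taken as absorbance relative to vehicle-control wells ×100. IC50 fitted from at least five concentrations; mean of three independent experiments ± SEM.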

[3] = test system: Multiple myeloma cancer stem cell; test: Induction of apoptosis in human multiple myeloma cancer stem cells assessed as decrease in viable cells at 5 uM after 24 hrs by annexin V/propidium iodide staining-based flow cytometric method; type: functional
Method in brief: (§1)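 Annexin V/propidium iodide apoptosis staining after 24 h WFA. MM-CSCs adhered 24 h before treatment; RPMIs treated immediately after seeding at 300 000 per well. Floating and adherent cells washed, adjusted to 10^6 cells/mL, stained 15 min at room temperature, flow cytometry separating viable, early and late apoptotic cells; ≥3 independent experiments, mean ± SEM.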

[4] = Cytotoxicity against human CD34-positive hematopoietic stem cells assessed as decrease in cell viability at <5 uM after 24 hrs by calcein AM/ethidium homodimer staining-based flow cytometric method
[5] = test system: Multiple myeloma cancer stem cell; test: Cell cycle arrest in human multiple myeloma cancer stem cells assessed as accumulation at G1 phase at 2.5 uM […] by FxCycle violet staining-based flow cytometric method (reference value: 45.1%); type: functional
Method in brief: (§2)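 Cells treated 24 h with vehicle or WFA; MM-CSCs were seeded at 100 000 per well and left to adhere 24 h first, RPMIs seeded at 300 000 per well and treated at once. Floating and adherent cells fixed and permeabilized, adjusted to 10^6 cells/mL in PBS, then stained with FxCycle DNA dye for 30 min at room temperature. Flow cytometry; ≥3 independent experiments, mean ± SEM.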

[6] = test system: Multiple myeloma cancer stem cell; test: Cell cycle arrest in human multiple myeloma cancer stem cells assessed as accumulation at G1 phase at 1.25 uM […] by FxCycle violet staining-based flow cytometric method (reference value: 45.1%); type: functional; method in brief: as §2
[7] = test system: Multiple myeloma cancer stem cell; test: Induction of morphological changes in human multiple myeloma cancer stem cells assessed as appearance of epithelial/lymphoblastic-like morphology at 0.62 uM after 24 hrs by phalloidin/DAPI staining-based assay; type: functional
Method in brief: (§3)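 MM-CSCs seeded at 5000 cells/well and allowed to adhere 24 h, then treated with increasing WFA for 24 h. Fixed in 4% paraformaldehyde for 10 min, permeabilized with 0.1% Triton X-100 for 5 min, stained with 5 U/mL phalloidin for 20 min and 1 μg/mL DAPI for 5 min at room temperature. Imaged; cell area and circularity quantified; 3 experiments.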

[8] = Cytotoxicity against human CD34-positive hematopoietic stem cells assessed as decrease in cell viability at 10 uM after 24 hrs by calcein AM/ethidium homodimer staining-based flow cytometric method
Homo sapiens [9] = organism: Homo sapiens; test: Cytotoxicity against human RPMI18226 cells assessed as increase in dead cells at 1.25 uM after 24 hrs by calcein AM/ethidium homodimer staining-based flow cytometric method (reference value: 21.4%); type: functional, cell-based
[10] = Cytotoxicity against human RPMI18226 cells assessed as dead cells at 10 uM after 24 hrs by calcein AM/ethidium homodimer staining-based flow cytometric method (reference value: 21.4%); type: functional
Homo sapiens [11] = organism: Homo sapiens; test: Induction of apoptosis in human […] cells assessed as increase in late apoptotic cells at 1.25 uM after 24 hrs by annexin V/propidium iodide staining-based flow cytometric method; type: functional, cell-based; method in brief: as §1
[12] = test system: Multiple myeloma cancer stem cell; test: Induction of differentiation of human multiple myeloma cancer stem cells assessed as downregulation of SOX2 mRNA expression at 0.31 to 5 uM after 24 hrs by qPCR method; type: functional, cell-based
Method in brief: (§4)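 MM-CSCs treated with vehicle or increasing WFA concentrations for 24 h. Relative mRNA levels of the stemness markers then measured; mean ± SEM of 3 independent experiments, one-way ANOVA with Bonferroni test.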

[13] = Cytotoxicity against human RPMI18226 cells assessed as cell viability at 10 uM after 24 hrs by calcein AM/ethidium homodimer staining-based flow cytometric method (reference value: 67.7%); type: functional; settings: RPMI18226, 24 h, read-out: Activity
[14] = Cell cycle arrest in human […] cells assessed as accumulation at sub-G1 phase at 2.5 uM […] by FxCycle violet staining-based flow cytometric method (reference value: 10.8%); type: functional; method in brief: as §2
[15] = test system: Multiple myeloma cancer stem cell; test: Cytotoxicity against human multiple myeloma cancer stem cells assessed as cell viability at 10 uM after 24 hrs by calcein AM/ethidium homodimer staining-based flow cytometric method (reference value: 95.7%); type: functional; settings: read-out: Activity
[16] = test system: Multiple myeloma cancer stem cell; test: Induction of morphological changes in human multiple myeloma cancer stem cells assessed as appearance of larger cytoplasmic area at 1.25 uM after 24 hrs by phalloidin/DAPI staining-based assay; type: functional; method in brief: as §3
[17] = test system: Multiple myeloma cancer stem cell; test: Cytotoxicity against human multiple myeloma cancer stem cells assessed as decrease in cell viability after 24 hrs by calcein AM/ethidium homodimer staining-based flow cytometric method; type: functional
[18] = test system: Multiple myeloma cancer stem cell; test: Induction of morphological changes in human multiple myeloma cancer stem cells assessed as cell enlargement at 0.62 uM after 24 hrs by phalloidin/DAPI staining-based assay; type: functional; method in brief: as §3
RPMI-8226 (Homo sapiens) [19] = test: Cell cycle arrest in human RPMI-8226 cells assessed as accumulation at S phase at 2.5 uM […] by FxCycle violet staining-based flow cytometric method (reference value: 40.9%)
[20] = test system: Multiple myeloma cancer stem cell; test: Induction of apoptosis in human multiple myeloma cancer stem cells assessed as increase in late apoptotic cells at 5 uM after 24 hrs by annexin V/propidium iodide staining-based flow cytometric method; type: functional; method in brief: as §1
[21] = test system: Multiple myeloma cancer stem cell; test: Cytotoxicity against human multiple myeloma cancer stem cells assessed as dead cells at 10 uM after 24 hrs by calcein AM/ethidium homodimer staining-based flow cytometric method (reference value: 0.7%); type: functional
[22] = test system: Multiple myeloma cancer stem cell; test: Cell cycle arrest in human multiple myeloma cancer stem cells assessed as accumulation at G1 phase at 0.62 uM […] by FxCycle violet staining-based flow cytometric method (reference value: 45.1%); type: functional; method in brief: as §2
RPMI-8226 (Homo sapiens) [23] = test: Cell cycle arrest in human RPMI-8226 cells assessed as accumulation at S phase at 0.62 uM […] by FxCycle violet staining-based flow cytometric method (reference value: 40.9%)
Homo sapiens [24] = organism: Homo sapiens; test: Induction of apoptosis in human […] cells assessed as decrease in viable cells at 1.25 uM after 24 hrs by annexin V/propidium iodide staining-based flow cytometric method; type: functional, cell-based; method in brief: as §1
Homo sapiens [25] = organism: Homo sapiens; test: Cytotoxicity against human RPMI18226 cells assessed as decrease in cell viability after 24 hrs by calcein AM/ethidium homodimer staining-based flow cytometric method; type: functional
[26] = test system: Multiple myeloma cancer stem cell; test: Cytotoxicity against human multiple myeloma cancer stem cells assessed as cell viability at 2.5 uM after 24 hrs by calcein AM/ethidium homodimer staining-based flow cytometric method (reference value: 95.7%); type: functional; settings: read-out: Activity
[27] = test system: Multiple myeloma cancer stem cell; test: Antimigratory activity in human multiple myeloma cancer stem cells at 0.62 to 1.25 uM after 24 hrs by scratch assay; type: functional, cell-based
Method in brief: (§5)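 MM-CSCs seeded at 100 000 cells per well, grown 24 h to a confluent monolayer, scratched with a pipette tip and imaged at 0 h. Cells then treated with increasing WFA concentrations for 24 h and the same spot re-imaged. Percent unfilled space = scratch width at 24 h / width at 0 h × 100; recovery = 100 − unfilled. 3 independent experiments.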

[28] = Cell cycle arrest in human […] cells assessed as accumulation at sub-G1 phase at 1.25 uM […] by FxCycle violet staining-based flow cytometric method (reference value: 10.8%); type: functional; method in brief: as §2
[29] = test system: Multiple myeloma cancer stem cell; test: Antimigratory activity in human multiple myeloma cancer stem cells at 2.5 uM after 24 hrs by scratch assay; type: functional, cell-based; method in brief: as §5
[30] = test system: Multiple myeloma cancer stem cell; test: Induction of differentiation of human multiple myeloma cancer stem cells assessed as downregulation of CD166 mRNA expression at 0.31 to 5 uM after 24 hrs by qPCR method; type: functional, cell-based; method in brief: as §4
[31] = test system: Multiple myeloma cancer stem cell; test: Induction of morphological changes in human multiple myeloma cancer stem cells assessed as appearance in circular shape at 0.62 uM after 24 hrs by phalloidin/DAPI staining-based assay; type: functional; method in brief: as §3
[32] = Cell cycle arrest in human […] cells assessed as accumulation at G2/M phase at 1.25 uM […] by FxCycle violet staining-based flow cytometric method (reference value: 20.2%); type: functional; method in brief: as §2
[33] = test system: Multiple myeloma cancer stem cell; test: Induction of differentiation of human multiple myeloma cancer stem cells assessed as upregulation of CD44 mRNA expression at 0.31 to 5 uM after 24 hrs by qPCR method; type: functional, cell-based; method in brief: as §4
RPMI-8226 (Homo sapiens) [34] = test: Cell cycle arrest in human RPMI-8226 cells assessed as accumulation at S phase at 1.25 uM […] by FxCycle violet staining-based flow cytometric method (reference value: 40.9%)
[35] = Cell cycle arrest in human […] cells assessed as accumulation at G1 phase at 1.25 uM […] by FxCycle violet staining-based flow cytometric method (reference value: 28.2%); type: functional; method in brief: as §2
[36] = test system: Multiple myeloma cancer stem cell; test: Cell cycle arrest in human multiple myeloma cancer stem cells assessed as accumulation at G2/M phase at 1.25 uM […] by FxCycle violet staining-based flow cytometric method (reference value: 22.9%); type: functional; method in brief: as §2
[37] = test system: Multiple myeloma cancer stem cell; test: Cell cycle arrest in human multiple myeloma cancer stem cells assessed as accumulation at G2/M phase at 2.5 uM […] by FxCycle violet staining-based flow cytometric method (reference value: 22.9%); type: functional; method in brief: as §2
[38] = Cell cycle arrest in human […] cells assessed as accumulation at sub-G1 phase at 0.62 uM […] by FxCycle violet staining-based flow cytometric method (reference value: 10.8%); type: functional; method in brief: as §2
[39] = Cytotoxicity against human RPMI18226 cells assessed as cell viability at 1.25 uM after 24 hrs by calcein AM/ethidium homodimer staining-based flow cytometric method (reference value: 67.7%); type: functional; settings: RPMI18226, 24 h, read-out: Activity
[40] = test system: Multiple myeloma cancer stem cell; test: Induction of morphological changes in human multiple myeloma cancer stem cells assessed as appearance in spherical shape at 1.25 uM after 24 hrs by phalloidin/DAPI staining-based assay; type: functional; method in brief: as §3
Homo sapiens [41] = organism: Homo sapiens; test: Cell cycle arrest in human […] cells assessed as accumulation at sub-G1 phase […] by FxCycle violet staining-based flow cytometric method; type: functional; method in brief: as §2
[42] = test system: Multiple myeloma cancer stem cell; test: Cytotoxicity against human multiple myeloma cancer stem cells assessed as dying cells at 10 uM after 24 hrs by calcein AM/ethidium homodimer staining-based flow cytometric method (reference value: 3.6%); type: functional
[43] = test system: Multiple myeloma cancer stem cell; test: Induction of differentiation of human multiple myeloma cancer stem cells assessed as upregulation of Kit mRNA expression at 0.31 to 5 uM after 24 hrs by qPCR method; type: functional, cell-based; method in brief: as §4
[44] = test system: Multiple myeloma cancer stem cell; test: Induction of differentiation of human multiple myeloma cancer stem cells assessed as downregulation of MSI2 mRNA expression at 0.31 to 5 uM after 24 hrs by qPCR method; type: functional, cell-based; method in brief: as §4
[45] = test system: Multiple myeloma cancer stem cell; test: Induction of differentiation of human multiple myeloma cancer stem cells assessed as downregulation of CD151 mRNA expression at 0.31 to 5 uM after 24 hrs by qPCR method; type: functional, cell-based; method in brief: as §4

C[C@@H]1C[C@H]2[C@@H]3CCC4=CC(=O)C=C[C@]4(C)[C@@]3(F)[C@@H](O)C[C@]2(C)[C@@]1(O)C(=O)CO [DEXAMETHASONE]
IC50 [1]: 7.8 nM | IC50 [2]: > 100000 nM

CC1=C(CO)C(=O)O[C@@H]([C@@H](C)[C@H]2CC[C@H]3[C@@H]4C[C@H]5O[C@]56[C@@H](O)C=CC(=O)[C@]6(C)[C@H]4CC[C@]23C)C1 [WITHAFERIN A]
Activity [3]: Active | Activity [4]: Non-Toxic | Activity [5]: 19.5% | IC50 [1]: 224 nM | Activity [6]: 15.5% | Activity [7]: Active | Activity [8]: Toxic | Activity (Homo sapiens [9]): Active | Activity [10]: 87% | Activity (Homo sapiens [11]): Active | Activity [12]: Active | viability at 10 µM [13]: 8.2% | Activity [14]: 21.5% | viability at 10 µM [15]: 12.1% | Activity [16]: Active | Activity [17]: Dose-dependent effect | Activity [18]: Active | IC50 [2]: 650 nM | Activity (RPMI-8226 (Homo sapiens) [19]): 34% | Activity [20]: Active | Activity [21]: 56.4% | Activity [22]: 21.5% | Activity (RPMI-8226 (Homo sapiens) [23]): 31.7% | Activity (Homo sapiens [24]): Active | Activity (Homo sapiens [25]): Dose-dependent effect | viability at 2.5 µM [26]: 64.6% | Activity [27]: inactive | Activity [28]: 23.1% | Activity [29]: Active | Activity [30]: Active | Activity [31]: Active | Activity [32]: 28.4% | Activity [33]: Active | Activity (RPMI-8226 (Homo sapiens) [34]): 29.4% | Activity [35]: 19.1% | Activity [36]: 59.6% | Activity [37]: 61.4% | Activity [38]: 15.6% | viability at 1.25 µM [39]: 32.1% | Activity [40]: Active | Activity (Homo sapiens [41]): Dose-dependent effect | Activity [42]: 31.5% | Activity [43]: Active | Activity [44]: Active | Activity [45]: Active
